Consider four molecules from ChEMBL document CHEMBL1124476, “1-(2-aminoethyl)-6-aryl-4H- [1,2,4]triazolo[4,3-a][1,4]benzodiazepines with diuretic and natriuretic activity” (J Med Chem, 1989).

For data set [1], the system named is Rattus norvegicus. As to the kind of experiment: Mean excretion of sodium in conscious rats at a dose of 100 mg/kg given orally. It counts as ADME, organism-based. Also noted: dose 100 mg/kg, route oral. To be noted: in vivo, po. The method, boiled down: (§1)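 Male Sprague-Dawley rats, about 160 g, fasted 24 h and water withheld 1 1/2 h beforehand; food and water withheld during the test. Dosing by gavage with 25 mL/kg 0.9% saline containing 0.5% (carboxymethyl)cellulose, agent dissolved or suspended. Three cages of two rats each per dose, held in metabolism cages. Urine collected over 5 h. Volume given in mL, Na+ in mequiv. Significance versus control at P < 0.05.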

For data set [2], the system named is Rattus norvegicus. As to the kind of experiment: Mean excretion of chloride in conscious rats at a dose of 3.0 mg/kg given orally. It counts as ADME, organism-based. Also noted: dose 3 mg/kg, route oral. Conditions: in vivo, po. The method, boiled down:
(§2)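 Secondary dose-response in male Sprague-Dawley rats (~160 g), fasted and hydrated as in the primary screen. Oral gavage at 0.3-100 mg/kg in 25 mL/kg saline/0.5% CMC, three cages of two rats per dose. Urine collected 5 h; Na, K, Cl, HCO3 measured. Values are mean excretion (mequiv), compared with controls at P < 0.05.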

A short description of data set [3]: Diuretic activity at 40 mg/kg (screening dose 84.7 umol/kg) in […] in a one stage experiment; T/C = urine vol of treated rats / urine vol of control rats. It counts as functional. In outline: (§3)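 40 mg/kg given by gavage in 25 mL/kg 0.9% saline with 0.5% (carboxymethyl)cellulose. Four rats per agent, two per metabolism cage; 20 controls; 5 h urine. T/C = treated/control urine volume. Stage-1 T/C of 1.66 or more leads to stage 2; product T/C1·T/C2 of 3.34 or more counts as active.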

The subject of data set [4] is Rattus norvegicus. Description: Mean excretion of sodium in conscious rats at a dose of 30 mg/kg given orally. The class given is ADME, organism-based. Also noted: dose 30 mg/kg, route oral. To be noted: in vivo, po. In outline:
as §1

Data set [5] relates to Rattus norvegicus. As to the kind of experiment: Mean excretion of sodium in conscious rats at a dose of 0.3 mg/kg given orally. The class given is ADME, organism-based. Also noted: dose 0.3 mg/kg, route oral. To be noted: in vivo, po. In outline:
as §1

The test system of data set [6] is Rattus norvegicus. As to the kind of experiment: Mean excretion of chloride in conscious rats at a dose of 10 mg/kg given orally. The class given is ADME, organism-based. Also noted: dose 10 mg/kg, route oral. To be noted: in vivo, po. The method, boiled down: as §2
For data set [7], the system named is Rattus norvegicus. As to the kind of experiment: Mean excretion of chloride in conscious rats at a dose of 100 mg/kg given orally. It counts as ADME, organism-based. Also noted: dose 100 mg/kg, route oral. To be noted: in vivo, po. The method, boiled down: as §2
The test system of data set [8] is Rattus norvegicus. As to the kind of experiment: Mean excretion of potassium in conscious rats at a dose of 30 mg/kg given orally. The class given is ADME, organism-based. Also noted: dose 30 mg/kg, route oral. Conditions: in vivo, po. In outline:
as §2

Data set [9] relates to Rattus norvegicus. Description: Mean excretion of chloride in conscious rats at a dose of 1.0 mg/kg given orally. Conditions: in vivo, po. On the set-up: dose 1 mg/kg, route oral. The class given is ADME, organism-based. In outline:
as §2

For data set [10], the system named is Rattus norvegicus. Description: Mean excretion of sodium in conscious rats at a dose of 10 mg/kg given orally. The class given is ADME, organism-based. On the set-up: dose 10 mg/kg, route oral. Conditions: in vivo, po. In outline:
as §1

Data set [11] relates to Rattus norvegicus. As to the kind of experiment: Mean excretion of potassium in conscious rats at a dose of 0.3 mg/kg given orally. It counts as ADME, organism-based. Also noted: dose 0.3 mg/kg, route oral. Conditions: in vivo, po. In outline: as §2
The subject of data set [12] is Rattus norvegicus. Description: Mean excretion of potassium in conscious rats at a dose of 3.0 mg/kg given orally. Also noted: dose 3 mg/kg, route oral. To be noted: in vivo, po. It counts as ADME, organism-based. In outline:
as §2

For data set [13], the species on record is Rattus norvegicus. Description: […]. The class given is ADME, organism-based, Urine. On the set-up: dose 3 mg/kg, route oral. Conditions: in vivo, po, 3 mg/kg. The method, boiled down: as §1
The subject of data set [14] is Rattus norvegicus. Description: Mean excretion of […] in conscious rats at a dose of 1.0 mg/kg given orally. Conditions: in vivo, po. On the set-up: dose 1 mg/kg, route oral. It counts as ADME, organism-based. The method, boiled down: as §1
Data set [15] concerns Rattus norvegicus. As to the kind of experiment: Mean excretion of sodium in conscious rats at a dose of 3.0 mg/kg given orally. To be noted: in vivo, po. It counts as ADME, organism-based. Also noted: dose 3 mg/kg, route oral. In outline:
as §1

Data set [16] concerns Rattus norvegicus. Description: Mean excretion of potassium in conscious rats at a dose of 1.0 mg/kg given orally. It counts as ADME, organism-based. Conditions: in vivo, po. On the set-up: dose 1 mg/kg, route oral. In outline: as §2
For data set [17], the species on record is Rattus norvegicus. As to the kind of experiment: […]. On the set-up: dose 30 mg/kg, route oral. Conditions: in vivo, po, 30 mg/kg. It counts as ADME, organism-based, Urine. The method, boiled down: as §1
Data set [18] concerns Rattus norvegicus. Description: Mean excretion of chloride in conscious rats at a dose of 30 mg/kg given orally. To be noted: in vivo, po. Also noted: dose 30 mg/kg, route oral. It counts as ADME, organism-based. In outline: as §2
Data set [19] is described as follows: Diuretic activity at 40 mg/kg (screening dose-84.7 umol/kg) in […] in a two stage experiment; T/C1.2 = urine vol of treated rats / urine vol of control rats. The class given is functional. The method, boiled down:
as §3

Data set [20] has as its system Rattus norvegicus. As to the kind of experiment: Mean excretion of potassium in conscious rats at a dose of 100 mg/kg given orally. It counts as ADME, organism-based. On the set-up: dose 100 mg/kg, route oral. Conditions: in vivo, po. The method, boiled down:
as §2

In data set [21] the test system is Rattus norvegicus. As to the kind of experiment: Mean excretion of potassium in conscious rats at a dose of 10 mg/kg given orally. The class given is ADME, organism-based. To be noted: in vivo, po. Also noted: dose 10 mg/kg, route oral. In outline: as §2
The species named for data set [22] is Rattus norvegicus. As to the kind of experiment: […]. It counts as ADME, organism-based, Urine. Conditions: in vivo, po, 0.3 mg/kg. On the set-up: dose 0.3 mg/kg, route oral. The method, boiled down:
(§4)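 Dose-response test in male Sprague-Dawley rats of about 160 g, fasted 24 h, with water withheld 1½ h before and during the test. Each rat got a single gavage of 25 mL/kg 0.9% saline with 0.5% carboxymethylcellulose carrying the agent (0.3–100 mg/kg range). Rats were housed two per metabolism cage, and urine was collected for 5 h. Mean urine volume (mL) was compared with controls (P < 0.05).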

The species named for data set [23] is Rattus norvegicus. Description: […]. Conditions: in vivo, po, 10 mg/kg. Also noted: dose 10 mg/kg, route oral. The class given is ADME, organism-based, Urine. In outline: as §1
Data set [24] concerns Rattus norvegicus. As to the kind of experiment: Mean excretion of Cl- in conscious rats at a dose of 0.3 mg/kg given orally. The class given is ADME, organism-based, Urine. Also noted: dose 0.3 mg/kg, route oral. Conditions: in vivo, po. In outline: as §4
For data set [25], the species on record is Rattus norvegicus. As to the kind of experiment: […]. It counts as ADME, organism-based, Urine. On the set-up: dose 1 mg/kg, route oral. To be noted: in vivo, po, 1 mg/kg. In outline:
as §4

The species entered for data set [26] is Rattus norvegicus. As to the kind of experiment: […]. It counts as ADME, organism-based, Urine. On the set-up: dose 100 mg/kg, route oral. To be noted: in vivo, po, 100 mg/kg. The method, boiled down:
as §1

A short description of data set [27]: Diuretic activity at 40 mg/kg (screening dose-88.2 uM/Kg) in […] in a two stage experiment; T/C1.2 = urine vol of treated rats / urine vol of control rats. It counts as functional. In outline:
as §3

The nature of data set [28]: Diuretic activity at 40 mg/kg (screening dose 88.2 umol/kg) in […] in a one stage experiment; T/C = urine vol of treated rats / urine vol of control rats. It counts as functional. The method, boiled down:
as §3

Data set [29] is described as follows: Diuretic activity at 40 mg/kg (screening dose-97.3 umol/kg) in […] in a two stage experiment; T/C1.2 = urine vol of treated rats / urine vol of control rats. It counts as functional. In outline:
as §3

The nature of data set [30]: Diuretic activity at 40 mg/kg (screening dose-97.3 umol/kg) in […] in a one stage experiment; T/C = urine vol of treated rats / urine vol of control rats. The class given is functional. The method, boiled down: as §3
The nature of data set [31]: Diuretic activity at 40 mg/kg (screening dose-61.6 umol/kg) in […] in a one stage experiment; T/C = urine vol of treated rats / urine vol of control rats. The class given is functional. The method, boiled down: as §3

In the case of `CN(C)CC(c1ccccc1Cl)c1nnc2n1-c1ccc(Cl)cc1C(c1ccccc1)=NC2` (centres undefined), the “Mean excretion of Na+” value in data set [1] is 1.76 m equiv; in data set [4], 1.22 m equiv; in data set [5], 1 m equiv; in data set [10] it was 1.03 m equiv; in [14], 0.93 m equiv; in data set [15], 0.81 m equiv. The “Mean excretion of Cl-” value in data set [2] is 0.84 m equiv; in data set [6], 1.13 m equiv; in data set [7], 1.69 m equiv; in data set [9], 0.93 m equiv; in data set [18], 1.21 m equiv; in data set [24] it was 1.08 m equiv. Moreover, the “T/C 1” value in data set [3] is given as 1.67. Besides, the “Mean excretion of K+” value was determined as 0.16 m equiv in data set [8]; 0.25 m equiv in data set [11]; 0.22 m equiv in [12]; 0.24 m equiv in [16]; 0.22 m equiv in data set [20]; 0.21 m equiv in [21]. The Mean urine volume in [13] came out at 4.67 mL; in data set [17], 6.73 mL; in [22] it was 5.36 mL; in data set [23], 5.37 mL; in data set [25] it was 4.54 mL; in [26], 9.85 mL. Further, the “T/C 1.2” value in data set [19] was 3.77.

Consider `CSc1ccc2c(c1)C(c1ccccc1)=NCc1nnc(C(CN(C)C)c3ccccc3)n1-2` (centres undefined), for which the “Mean excretion of Na+” value amounted to 2.52 m equiv in [1]; 1.87 m equiv in [4]; 0.88 m equiv in data set [5]; 1.39 m equiv in data set [10]; 0.94 m equiv in data set [14]; 0.91 m equiv in [15]. Further, the “Mean excretion of Cl-” value in data set [2] is given as 0.9 m equiv; in data set [6], 1.28 m equiv; in data set [7], 2.17 m equiv; in data set [9], 0.89 m equiv; in data set [18], 1.69 m equiv; in data set [24], 0.76 m equiv. Also, the “Mean excretion of K+” value in data set [8] was 0.25 m equiv; in data set [11] it was 0.31 m equiv; in data set [12] it was 0.36 m equiv; in [16], 0.31 m equiv; in data set [20], 0.28 m equiv; in [21], 0.23 m equiv. The “T/C 1.2” value in [27] worked out at 6.6. The Mean urine volume in data set [13] is 5.2 mL; in data set [17] it was 10.39 mL; in data set [22], 3.92 mL; in data set [23], 6.83 mL; in data set [25], 5.12 mL; in data set [26], 14.14 mL. The “T/C 1” value in data set [28] was determined as 2.29.

For `CN(C)CCc1nnc2n1-c1ccc(Br)cc1C(c1ccccn1)=NC2`, the “Mean excretion of Na+” value is reported as 1.26 m equiv in data set [1]; 1.03 m equiv in data set [4]; 0.74 m equiv in [5]; 0.77 m equiv in data set [10]; 0.6 m equiv in data set [14]; 0.79 m equiv in data set [15]. Moreover, the “Mean excretion of Cl-” value in data set [2] is reported as 0.84 m equiv; in data set [6], 0.81 m equiv; in [7], 1.21 m equiv; in data set [9], 0.7 m equiv; in data set [18], 1.05 m equiv; in [24], 0.81 m equiv. The “Mean excretion of K+” value in [8] came to 0.37 m equiv; in data set [11], 0.38 m equiv; in data set [12] it was 0.39 m equiv; in [16] it was 0.32 m equiv; in data set [20], 0.41 m equiv; in data set [21], 0.33 m equiv. For the same molecule, the “T/C 1.2” value in data set [29] came out at 3.46. Further, the Mean urine volume in [13] is 5.53 mL; in [17] it was 8.05 mL; in [22], 5.94 mL; in [23], 5.63 mL; in data set [25], 4.69 mL; in data set [26] it was 11.02 mL. Further, the “T/C 1” value in data set [30] was 1.75.

As to `Clc1ccc2c(c1)C(c1ccccc1)=NCc1nnc(C(CN3CCN(c4ccccc4)CC3)c3ccccc3)n1-2.O=C(O)C(=O)O` (centres undefined), in [31], the “T/C 1” value was 0.95.
